In the library only some 0.75% were active in any assay of this set; here they are far more common.
EBNA-1 inhibitor: blocks EBNA-1 binding to DNA; AID 1950; 300,000 tested, 0.34% active; inhibition, % at 14.8 µM; EBNA-1 DNA binding, fluorescence polarization; in the data active = inhibition above about 28%
ZTA DNA inh: blocks Epstein-Barr virus ZTA, an EBNA-1 counter-screen; P03206; ZTA-DNA binding, fluorescence polarization; inhibition, % at 11 µM; 320,000 tested, 0.15% active; AID 2234; in the data active = inhibition above about 33%
ASAP1 GAP inh: ASAP1 ArfGAP inhibition; inhibition, % at 16.5 µM; ASAP1-stimulated ARF1 GTP hydrolysis, GDP FP detection; 360,000 tested, 0.19% active; AID 624377; Q9ULH1; in the data active = inhibition above about 25%;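 also: 0% = vehicle with enzyme and substrate and 100% = no enzyme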
Target sequence (Q9ULH1 325-724 limits assumed): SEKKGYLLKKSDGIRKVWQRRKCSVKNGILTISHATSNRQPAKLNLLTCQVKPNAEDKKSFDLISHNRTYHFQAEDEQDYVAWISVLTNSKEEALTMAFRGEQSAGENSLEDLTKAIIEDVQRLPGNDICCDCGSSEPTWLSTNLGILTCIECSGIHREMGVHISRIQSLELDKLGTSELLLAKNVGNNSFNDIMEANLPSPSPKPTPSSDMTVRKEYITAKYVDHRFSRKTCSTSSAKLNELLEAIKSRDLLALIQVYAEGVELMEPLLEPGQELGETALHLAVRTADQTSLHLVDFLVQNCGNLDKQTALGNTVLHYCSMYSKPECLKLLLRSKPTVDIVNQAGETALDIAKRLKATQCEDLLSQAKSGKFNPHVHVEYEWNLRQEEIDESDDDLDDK
ARFGAP1 inhibitor: rat ARFGAP1 inhibition | Q62848 | Arfgap1-stimulated ARF1 GTP hydrolysis, GDP FP detection | inhibition, % at 16.5 µM | 360,000 tested, 0.26% active;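 active = inhibition above a per-plate limit, mean inhibition of low control wells plus 3 SD, cut at about 25% in these data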;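 also: 0% = DMSO wells with enzyme and 100% = wells lacking Arfgap1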
Target sequence (Q62848 1-136 limits assumed): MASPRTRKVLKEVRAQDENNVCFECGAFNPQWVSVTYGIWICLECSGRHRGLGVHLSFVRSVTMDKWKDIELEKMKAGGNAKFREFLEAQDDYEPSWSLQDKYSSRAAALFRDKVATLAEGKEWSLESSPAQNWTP
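Replicates: Single well per compound | Assay system: Truncated rat Arfgap1 GAP domain | Control set: No-Arfgap1 wells (100%) versus DMSO full-reaction wells (0%) | Times: Enzyme reaction 120 min at 25 °C after 20 min preincubation | Reagent: Human ARF1(Δ1-17)-GTP substrate | Measured by: Tracer-displacement fluorescence polarization with EDTA stop, 620/688 nm | Measure: Percent inhibition of Arfgap1-stimulated GTP hydrolysis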
* = called active by the depositor; . = no result shown; + = active, no number.

SMILES	EBNA-1 inhibitor	ZTA DNA inh	ASAP1 GAP inh	ARFGAP1 inhibitor
CN(C)c1ccc(NC(=O)Oc2ccccc2)cc1	52*	+	-1	-2
O=C1CCCc2ccccc2N1Cc1ccccc1Cl	4	-15	-12	25*
O=C1NC(=S)S/C1=C\c1coc2ccc(O)cc2c1=O	11	45*	-4	1
O=C(O)c1cc(O)c2c(c1)[C@@H]([C@H]1c3cc(C(=O)O)cc(O)c3C(=O)c3c(O[C@@H]4O[C@H](CO)[C@@H](O)[C@H](O)[C@H]4O)cccc31)c1cccc(OC3O[C@H](CO)[C@@H](O)[C@H](O)[C@H]3O)c1C2=O (some centres not stated)	94*	15	6	11
C#CCNC(=O)C[C@H]1C[C@@]2(C(=O)OC)C(=C[C@H](C3CCCC3)O[C@@H]2C)N(Cc2ccccc2)C1=O	.	.	1	-1
O=C(Nc1ccc2nc(-c3ccco3)c(-c3ccco3)nc2c1)N1CCCCCC1	24	41*	.	.
N=C(N)c1ccc(N=Nc2c(O)ccc3c2[nH]c2ccccc23)cc1	.	.	175*	+
CCCCCCCCN1C(=O)[C@@H](CC(=O)NCC23CC4CC(CC(C4)C2)C3)C[C@@]2(C(=O)OC)C1=C[C@H](C1CCCC1)O[C@@H]2C	.	.	-1	-11
CC1Cc2ccccc2N1S(=O)(=O)c1cccc(C(=O)NCCCO)c1 (configuration not stated)	2	-9	0	10
C=CCN1C(=O)c2n[nH]c(COC)c2C1c1ccc(C)cc1 (configuration not stated)	.	.	6	1
COC(=O)C1=C(C)N(Cc2ccccc2C(F)(F)F)C(=NCC2CC2)NC1c1ccc(F)cc1 (configuration not stated)	.	.	-4	-2
CS(=O)(=O)c1cccc(OCCCN2CCC(C(O)(c3ccccc3)c3ccccc3)CC2)c1	.	.	3	1
Cc1ccc2nc(-c3ccc(NC(=O)COC(=O)c4ccc(Br)o4)cc3)sc2c1	35*	4	5	8
O=C(OC[C@H]1O[C@@H](OC(=O)c2cc(O)c(O)c(OC(=O)c3cc(O)c(O)c(O)c3)c2)[C@H](OC(=O)c2cc(O)c(O)c(OC(=O)c3cc(O)c(O)c(O)c3)c2)[C@@H](OC(=O)c2cc(O)c(O)c(OC(=O)c3cc(O)c(O)c(O)c3)c2)[C@@H]1OC(=O)c1cc(O)c(O)c(OC(=O)c2cc(O)c(O)c(O)c2)c1)c1cc(O)c(O)c(OC(=O)c2cc(O)c(O)c(O)c2)c1	86*	87*	.	.
C[C@H](CO)N1C[C@H](C)[C@@H](CN(C)Cc2ccc(Cl)c(Cl)c2)Oc2c(NS(=O)(=O)c3ccc(F)cc3)cccc2C1=O	.	.	31*	1
Cc1ccc(NC2C(=O)NC(=O)NC2=O)cc1	.	.	32*	17
CCCC(=O)NCc1ccc2c(c1)cc(C)n2C	-13	1	6	33*
Cc1ccc(C=Nc2ccc(N(C)C)cc2)o1	+	+	-70	-77
C#CCn1c(=NC(=O)c2sc3ccccc3c2Cl)sc2cc(S(N)(=O)=O)ccc21	35*	4	11	82*
CCN1CCN(Cc2ccc(NC(=O)c3cc(NC(=O)c4cc(-c5ccc(OC)cc5)n[nH]4)cc(OC)c3)cc2C(F)(F)F)CC1	10	18	26*	31*
Cc1ccc(C(=O)O/N=C/c2c(C(F)(F)F)nn(C)c2Sc2ccc(Cl)cc2)cc1	-2	3	-8	-3
CC(C)CNC(=O)NC(=O)COC(=O)c1cc(F)cc(F)c1	88*	6	1	1
Cc1cc(NCCCCCCCNc2cc(C)nc3cc([N+](=O)[O-])ccc23)c2ccc([N+](=O)[O-])cc2n1	.	.	108*	+
Cc1ccccc1C(=O)Nc1ccc(-c2nc3ccc(C(=O)c4ccccc4)cc3[nH]2)cc1	11	9	4	15
Cc1ccc(NC(=O)c2ccc(Cl)c(NC(=O)c3cccs3)c2)cc1	6	5	9	-5
SMILES	EBNA-1 inhibitor	ZTA DNA inh	ASAP1 GAP inh	ARFGAP1 inhibitor
COCCn1c(SCC(=O)Nc2cc(C)on2)nc2ccccc2c1=O	.	13	-3	-9
CCOc1ccc(NC(=S)NNC(=S)Nc2cccc(C(F)(F)F)c2)cc1	9	9	-5	14
CC(C)c1[nH]nc2c1C(c1ccccc1)N(Cc1ccccc1)C2=O (configuration not stated)	.	.	-2	-9
CN(C)c1ccc(N2CN=C3SCC(=O)N3C2)cc1	+	+	-40	-49
CSc1n[nH]c(-c2cccs2)n1	.	.	-1	7
O=C(c1ccccc1)c1ccc2nc(-c3ccc(NC(=O)c4ccccc4Br)cc3)[nH]c2c1	45*	-2	2	12
Cc1cc2c(c(=O)o1)[C@@]1(C(=O)N(c3ccccc3)c3ccccc31)C1=C(CCCC1=O)O2	.	.	-7	1
CCOC(=O)c1cc(-c2ccccc2)sc1NC(=O)COC(=O)c1cccc(S(N)(=O)=O)c1	77*	19	7	0
O=C1NC(Cc2cnc[nH]2)C(=O)N2CCCC12 (configuration not stated)	.	.	1	13
CCCCCCC12Cc3cc(OC)c(OC)cc3C(O1)C1=C(O2)C(C)(C)CCC1=O (configuration not stated)	.	.	-6	-1
COc1ccccc1NC(=O)OC[C@@H]1CSCCS(=O)(=O)N1	.	.	20	15
CCCCNCCOCCOc1ccccc1-c1ccccc1	34*	-4	10	-1
CN1CCN(c2ccccc2NC(=O)c2ccc(-c3ccc(Br)cc3)o2)CC1	0	2	.	.
COc1ccc(C(C#N)N2CCC(c3ccccc3)=N2)cc1OC (configuration not stated)	-2	-14	13	8
COC(=O)c1cc2c(c3c4cc(OC)ccc4n(S(=O)(=O)c4ccc(C)cc4)c13)C(=O)N(C)C2	.	.	-2	2
CCn1c(CSc2nnc(-c3ccncc3)n2C)nc2cc(C(=O)O)ccc21	30*	43*	-12	-32
COc1cccc(C(=O)NCC2CCN(C(=O)C(=O)c3cc4ccccc4o3)CC2)c1	.	.	0	-4
O=C(O)c1cc(O)c2c(c1)[C@H]([C@H]1c3cc(C(=O)O)cc(O)c3C(=O)c3c(O[C@@H]4O[C@H](CO)[C@@H](O)[C@H](O)[C@H]4O)cccc31)c1cccc(OC3O[C@H](CO)[C@@H](O)[C@H](O)[C@H]3O)c1C2=O (some centres not stated)	94*	14	9	-7
O=C1/C(=C/C=C/c2ccco2)SC(=S)N1NS(=O)(=O)c1ccccc1	44*	70*	-4	-26
NC1=C(Cl)C(=O)c2ccc(S(N)(=O)=O)cc2C1=O	.	.	57*	17
Nc1ccc(N(CCO)CCO)cc1	193*	+	-49	-39
Cc1nnc(SCC(=O)NCc2cccs2)n1-c1ccccc1	1	-9	8	-7
CCCc1nc2ccccc2c(C(=O)OCC(=O)Nc2cccc(S(=O)(=O)N3CCOCC3)c2)c1CC	-7	-19	5	28*
